This is an account of results in ChEMBL document CHEMBL1127690, “Antiinflammatory 4,5-diarylpyrroles: synthesis and QSAR” (J Med Chem, 1994).

pIC50: −log10 of the molar value.

The species entered for data set [1] is Rattus norvegicus. Put plainly: Antiinflammatory activity against adjuvant induced arthritis in male charles river rats. The class given is functional.
A short description of data set [2]: Cmax value at a dose of 12.7 uM/kg, po. The class given is ADME, organism-based. Details: dose 12.7 uM/kg, route oral. The note with it: in vivo.
Data set [3] in a line: Cmax value at a dose of 6.3 uM/kg, iv. The format is ADME, organism-based. Further details: dose 6.3 uM/kg, route intravenous. To be noted: in vivo.
Data set [4] in a line: Elimination half life at a dose of 12.7 uM/kg, po. The format is ADME, organism-based. The note with it: in vivo.
Data set [5] in a line: Elimination half life at a dose of 6.3 uM/kg iv. The format is ADME, organism-based. To be noted: in vivo.
Data set [6] is described as follows: Volume of distribution at a dose of 6.3 uM/kg, iv. The format is ADME, organism-based. To be noted: in vivo.
The test system of data set [7] is Rattus norvegicus. The data set is described as follows: Safety assessment in adjuvant induced arthritis rat model (AA),day 18,po. The class given is functional. The note with it: 432 h, read-out: ED50.
The test system of data set [8] is Rattus norvegicus. The data set is described as follows: Safety assessment in adjuvant induced arthritis rat model (AA),po. The note with it: for ED50: read-out: ED50. The format is functional.
The species named for data set [9] is Rattus norvegicus. The data set is described as follows: Compound was evaluated for 12 day tolerance in long evans rats. The class given is functional.
Data set [10] is described as follows: TD50/ED50 value of the compound. The format is functional. The procedure, abridged: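 Ratio of the GI lesion TD50 to the established adjuvant arthritis paw ED50, both measured orally in rats.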
Data set [11] can be described thus: Ratio (12-day no effect/AA ED50) of the compound. The format is functional. The essentials: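 Maximum no-effect dose from the 12-day study divided by the adjuvant arthritis ED50. […] Read-outs were mortality, pharmacologic or toxic signs, body and organ weights and gross necropsy.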
Data set [12] can be described thus: Gastrointestinal safety of a compound relative to indomethacin and piroxicam. The format is ADME. The essentials: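 Male Sprague-Dawley rats (~165 g) received a single oral dose of drug or vehicle. Stomach and small intestine were examined for mucosal lesions under a 10× dissecting microscope in coded, randomized order. Any single lesion counted as positive. TD50 was calculated by the moving-average method.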

For data set [13], the target named is T1, Polyunsaturated fatty acid 5-lipoxygenase (Rattus norvegicus, UniProt P12527).
T1 sequence (P12527 whole entry): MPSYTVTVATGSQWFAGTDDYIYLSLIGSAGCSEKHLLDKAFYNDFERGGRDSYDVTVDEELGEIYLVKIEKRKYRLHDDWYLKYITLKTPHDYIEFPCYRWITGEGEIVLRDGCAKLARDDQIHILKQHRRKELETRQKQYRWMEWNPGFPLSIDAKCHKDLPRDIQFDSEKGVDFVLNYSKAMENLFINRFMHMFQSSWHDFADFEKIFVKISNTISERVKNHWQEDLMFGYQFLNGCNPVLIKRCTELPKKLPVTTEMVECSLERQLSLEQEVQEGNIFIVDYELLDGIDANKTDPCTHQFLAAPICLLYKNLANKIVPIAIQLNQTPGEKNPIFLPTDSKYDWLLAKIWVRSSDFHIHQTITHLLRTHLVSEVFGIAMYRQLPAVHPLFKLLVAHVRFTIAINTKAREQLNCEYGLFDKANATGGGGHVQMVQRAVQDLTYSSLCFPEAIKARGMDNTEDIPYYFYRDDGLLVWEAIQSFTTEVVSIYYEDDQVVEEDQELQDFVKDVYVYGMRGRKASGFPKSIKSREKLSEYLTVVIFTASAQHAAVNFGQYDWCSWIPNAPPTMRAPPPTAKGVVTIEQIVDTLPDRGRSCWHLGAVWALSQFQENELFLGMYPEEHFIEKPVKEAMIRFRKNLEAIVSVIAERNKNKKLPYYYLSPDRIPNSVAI
Put plainly: Inhibitory activity against rat basophilic leukemia 5-lipoxygenase.

For data set [14], the species on record is Mus musculus. The data set is described as follows: Activity in the mouse oral contact sensitivity model. The format is functional.
For data set [15], the species on record is Rattus norvegicus. Put plainly: Effective dose required for prevention of nonestablished adjuvant arthritis model wih an oral paw 18-day. The format is functional. The note with it: 432 h.
Data set [16] is filed under the species Rattus norvegicus. Put plainly: Maximum tolerated dose for 12 days in long evans rats. The class given is functional.
Data set [17] can be described thus: Safety assessment in car paw assay, po. The class given is toxicity.
A short description of data set [18]: Maximum blood level reached after an iv dose of 12.2 uM/kg. The format is ADME, organism-based. Further details: dose 12.2 uM/kg, route intravenous. The note with it: in vivo.
A short description of data set [19]: Elimination half life at dose of 12.2 uM/kg, iv. The class given is ADME, organism-based. The note with it: in vivo.
The nature of data set [20]: Volume of distribution at dose of 12.2 uM/kg, iv. To be noted: in vivo. The format is ADME, organism-based.
Data set [21] can be described thus: Elimination half life at dose of 12.2uM/kg, po. The note with it: in vivo.
Data set [22] can be described thus: Cmax value at a dose of 7.1 uM/kg, iv. The format is ADME, organism-based. Further details: dose 7.1 uM/kg, route intravenous. The note with it: in vivo.
Data set [23] is described as follows: Maximum blood level reached after an oral dose of 5.0 mg/kg. The format is ADME, organism-based. Details: dose 5 mg/kg, route oral. The note with it: in vivo.
Data set [24] can be described thus: Elimination half life at a dose of 14.3 uM/kg, po. The format is ADME, organism-based. The note with it: in vivo.
Data set [25] is described as follows: Elimination half life at a dose of 7.1 uM/kg, iv. The format is ADME, organism-based. To be noted: in vivo.
The nature of data set [26]: Bioavailability at a dose of 7.1 uM/kg, iv. The class given is ADME, organism-based. The note with it: eutheria, in vivo.
Data set [27] can be described thus: Volume of distribution at a dose of 7.1 uM/kg, iv. The class given is ADME, organism-based. The note with it: in vivo.

Broadly, the ED50 is the dose at which the effect has come halfway, by size or by number of responders. In the case of `CS(=O)(=O)c1ccc(-c2[nH]ccc2-c2ccc(F)cc2)cc1`, the ED50 in data set [1] is over 100 mg/kg.

In general, half-life refers to how long it takes for the measured level to halve. The term Vd denotes a proportionality between amount in the body and measured concentration, not a real space. High values mean wide distribution into tissue, low ones little distribution into tissue. In the case of `CS(=O)(=O)c1ccc(-c2[nH]c(Br)cc2-c2ccc(F)cc2)cc1`, the Cmax came out at 3 uM l-1 in [2] and 2 uM l-1 in data set [3]. The half-life in data set [4] is 594 min; in [5], 612 min. The molecule also showed a Vd in [6] of 3.5 L/kg. Besides, the ED50 in [1] came out at 1.05 mg/kg; in data set [7], 22.7 µmol/kg; in data set [8] it was 2.55 µmol/kg. For the same molecule, in [9], the no-effect dose is over 46 µM/kg. For the same molecule, in [10], the TD50/ED50 was determined as 36. Moreover, the Ratio in [11] was over 43. Besides, in [12], the TD50 stood at 95.9 µmol/kg.

For orientation: pIC50 means −log10 of the IC50, conventionally taken in molar units. Regarding `CS(=O)(=O)c1ccc(-c2[nH]c(SC#N)cc2-c2ccc(F)cc2)cc1`, the pIC50 in [13] is 7.10. The molecule further showed an ED35 in [14] of 8 mg/kg. The ED50 is 7 mg/kg in data set [15], 3.9 mg/kg in data set [1], 18.8 µmol/kg in data set [7] and 10.5 µmol/kg in data set [8]. In addition, the no-effect dose in data set [9] is over 418 µM/kg. This molecule also displayed a Max tolerated dose in data set [16] of over 418 µM/kg. The ED30 in [17] was found to be 268.5 µM/kg. In data set [12], this molecule showed a TD50 of over 335 µmol/kg.

On to `Cn1c(Br)cc(-c2ccc(F)cc2)c1-c1ccc(S(C)(=O)=O)cc1`, for which, in data set [18], the Cmax is 2.9 uM l-1. For the same molecule, the half-life in data set [19] is 822 min; in [21], 258 min. Moreover, the volume of distribution (Vd) in data set [20] was determined as 10 L/kg. In addition, the ED50 turned out to be 1.7 mg/kg in data set [1] and 3.43 µmol/kg in data set [8]. In [10], the TD50/ED50 is over 100. The same molecule displayed a TD50 in data set [12] of over 416 µmol/kg.

Consider `CCOC(=O)CCCCn1c(Cl)cc(-c2ccc(F)cc2)c1-c1ccc(S(C)(=O)=O)cc1`, for which the ED50 in [1] was over 100 mg/kg.

Take `CCCCC1C(=O)N(c2ccccc2)N(c2ccccc2)C1=O` [PHENYLBUTAZONE]: the ED50 in data set [1] came to 10 mg/kg.

As to `CS(=O)(=O)c1ccc(-c2[nH]c(S(C)(=O)=O)cc2-c2ccc(F)cc2)cc1`, in data set [1], the ED50 was found to be 36.6 mg/kg.

`CS(=O)(=O)c1ccc(-c2[nH]c([N+](=O)[O-])cc2-c2ccc(F)cc2)cc1`: the ED50 in [1] was found to be 9 mg/kg.

`Cn1c(SC#N)cc(-c2ccc(F)cc2)c1-c1ccc(S(C)(=O)=O)cc1`: the ED50 in data set [1] is over 27 mg/kg.

Turning to `CS(=O)(=O)c1ccc(-c2[nH]c(F)cc2-c2ccc(F)cc2)cc1`, the ED50 in data set [1] was found to be 0.31 mg/kg.

As to `Cc1ccc(S(=O)(=O)n2c(Br)cc(-c3ccc(F)cc3)c2-c2ccc(S(C)(=O)=O)cc2)cc1`, the ED50 in data set [1] is over 9 mg/kg.

As to `CS(=O)(=O)c1ccc(-c2[nH]c(Cl)cc2-c2ccc(F)cc2)cc1`, the Cmax in data set [22] was 1.4 uM l-1; in data set [23], 2.3 uM l-1. Moreover, the half-life in data set [24] was 348 min; in data set [25] it was 366 min. Besides, the F in [26] turned out to be 1. Moreover, the distribution volume (Vd) in data set [27] came out at 9 L/kg. Further, the ED50 in [1] came to 0.5 mg/kg. Further, in data set [8], the ED30 amounted to 1.43 µM/kg. For the same molecule, the TD50/ED50 in [10] came out at 70. For the same molecule, the TD50 in data set [12] worked out at 100 µmol/kg.

For the molecule `CS(=O)(=O)c1ccc(-c2[nH]c(F)c(F)c2-c2ccc(F)cc2)cc1`, the ED50 in data set [1] stood at 0.31 mg/kg.

With `Cn1c(Cl)c(Cl)c(-c2ccc(F)cc2)c1-c1ccc(S(C)(=O)=O)cc1`, in [1], the ED50 came to 5 mg/kg.
